According to ChEMBL document CHEMBL1759857, “Synthesis and evaluation of isatin analogs as caspase-3 inhibitors: introduction of a hydrophilic group increases potency in a whole cell assay” (Bioorg Med Chem Lett, 2011):
pEC50, pIC50: −log10 of the molar value.

Columns and labels:
[1] = target: T1, Caspase-1 (Homo sapiens, UniProt P29466); test: Inhibition of caspase 1 by fluorometric assay
T1 sequence (P29466 whole entry): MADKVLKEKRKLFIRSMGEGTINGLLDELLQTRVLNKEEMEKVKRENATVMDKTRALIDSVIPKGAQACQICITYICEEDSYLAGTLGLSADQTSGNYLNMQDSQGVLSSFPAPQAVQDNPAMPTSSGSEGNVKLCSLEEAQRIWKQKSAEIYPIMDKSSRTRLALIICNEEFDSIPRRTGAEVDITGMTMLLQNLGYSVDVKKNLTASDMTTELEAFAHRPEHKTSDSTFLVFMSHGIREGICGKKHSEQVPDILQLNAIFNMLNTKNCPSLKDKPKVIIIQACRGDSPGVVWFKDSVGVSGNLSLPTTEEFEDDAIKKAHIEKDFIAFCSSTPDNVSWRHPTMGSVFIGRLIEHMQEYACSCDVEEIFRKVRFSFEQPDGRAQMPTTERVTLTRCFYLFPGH
Method in brief: (§1)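 Recombinant caspases were tested in a standard fluorometric enzyme assay. IC50 is reported as mean ± SD of at least three independent assays.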

[2] = target: T2, Caspase-3 (Homo sapiens, UniProt P42574); test: Inhibition of human caspase 3 by fluorometric assay; method in brief: as §1
T2 sequence (P42574 whole entry): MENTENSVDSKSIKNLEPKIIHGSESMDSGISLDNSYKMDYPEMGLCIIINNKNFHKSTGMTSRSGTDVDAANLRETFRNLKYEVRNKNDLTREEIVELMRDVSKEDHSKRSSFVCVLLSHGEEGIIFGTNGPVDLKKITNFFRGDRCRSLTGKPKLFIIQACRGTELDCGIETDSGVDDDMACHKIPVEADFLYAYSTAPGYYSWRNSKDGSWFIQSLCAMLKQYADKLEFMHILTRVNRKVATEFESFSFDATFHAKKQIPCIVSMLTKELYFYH

[3] = target: T3, Caspase-7 (Homo sapiens, UniProt P55210); test: Inhibition of caspase 7 by fluorometric assay
T3 sequence (P55210 whole entry): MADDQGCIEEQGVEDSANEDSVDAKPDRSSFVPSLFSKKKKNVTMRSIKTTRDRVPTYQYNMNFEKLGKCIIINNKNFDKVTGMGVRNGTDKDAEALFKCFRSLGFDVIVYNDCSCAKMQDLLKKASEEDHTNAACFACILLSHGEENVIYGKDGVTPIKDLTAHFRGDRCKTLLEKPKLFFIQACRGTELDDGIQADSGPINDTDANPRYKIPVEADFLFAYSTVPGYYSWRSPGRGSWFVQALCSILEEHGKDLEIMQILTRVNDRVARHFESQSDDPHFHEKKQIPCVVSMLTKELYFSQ

[4] = target: T4, Caspase-6 (Homo sapiens, UniProt P55212); test: Inhibition of caspase 6 by fluorometric assay; method in brief: as §1
T4 sequence (P55212 whole entry): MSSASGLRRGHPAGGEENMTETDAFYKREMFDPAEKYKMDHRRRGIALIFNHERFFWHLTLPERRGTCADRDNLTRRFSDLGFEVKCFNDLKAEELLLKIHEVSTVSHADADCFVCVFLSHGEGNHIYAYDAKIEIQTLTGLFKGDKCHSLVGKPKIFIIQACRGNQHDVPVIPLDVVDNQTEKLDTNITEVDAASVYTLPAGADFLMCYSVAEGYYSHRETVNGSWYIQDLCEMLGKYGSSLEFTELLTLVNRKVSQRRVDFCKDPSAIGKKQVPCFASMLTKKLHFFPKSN

[5] = target: Caspase-8 (Homo sapiens, UniProt Q14790); test: Inhibition of caspase 8 by fluorometric assay; method in brief: as §1
Sequence of Caspase-8 (Q14790 217-374 limits assumed): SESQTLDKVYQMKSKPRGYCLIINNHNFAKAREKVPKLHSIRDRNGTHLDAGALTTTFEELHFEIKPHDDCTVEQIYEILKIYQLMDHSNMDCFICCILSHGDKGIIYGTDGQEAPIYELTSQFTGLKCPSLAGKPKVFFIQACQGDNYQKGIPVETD
Sequence of Caspase-8 (Q14790 385-479 limits assumed): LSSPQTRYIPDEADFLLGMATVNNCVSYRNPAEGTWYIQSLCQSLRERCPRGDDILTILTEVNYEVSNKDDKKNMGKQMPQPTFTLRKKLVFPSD

[6] = target: T2, Caspase-3; test: Inhibition of staurosporine induced activation of caspase 3 activation in human Hela cells assessed as hydrolysis of Z-DEVD-R110 substrate by microplate fluorescence assay; type: cell-based
Method in brief: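 HeLa cells were seeded at 1-2×10^4 per well and left to adhere overnight at 37°C in 5% CO2. […] A homogeneous caspase-3/7 kit with cell-permeable Z-DEVD-R110 was then used, reading fluorescence at ex 485/em 535 nm. EC50 was taken from dose-response curves, as mean ± SD of ≥3 independent experiments.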

Compound: N#CC(C#N)=C1C(=O)N(Cc2ccc(OCCF)cc2)c2ccc(S(=O)(=O)N3CC[C@H]3COc3ccccc3)cc21
- pIC50 [1]: 5.32
- pIC50 [2]: 7.65
- pIC50 [3]: 6.53
- pIC50 [4]: 6.13
- pIC50 [5]: < 4.60

Compound: COc1ccc(CN2C(=O)C(=O)c3cc(S(=O)(=O)N4CC[C@H]4COc4ccccc4)ccc32)cc1
- pEC50 [6]: 5.51

Compound: O=C1C(=O)N(Cc2cn(CCF)nn2)c2ccc(S(=O)(=O)N3CCC[C@H]3COc3ccc(F)cc3F)cc21
- pIC50 [1]: < 4.70
- pIC50 [2]: 7.97
- pIC50 [3]: 7.94
- pIC50 [4]: 5.35
- pEC50 [6]: 6.17
- pIC50 [5]: < 4.30

Compound: O=C1Nc2ccc(S(=O)(=O)N3CC[C@H]3COc3ccccc3)cc2C1=O
- pEC50 [6]: 5.02

Compound: O=C1C(=O)N(Cc2ccccc2)c2ccc(S(=O)(=O)N3CCC[C@H]3COc3ccccc3)cc21
- pEC50 [6]: 5.44

Compound: O=C1C(=O)N(Cc2ccc(OCCF)cc2)c2ccc(S(=O)(=O)N3CCC[C@H]3COc3cccnc3)cc21
- pIC50 [1]: < 4.70
- pIC50 [2]: 8.51
- pIC50 [3]: 7.95
- pIC50 [4]: 5.16
- pEC50 [6]: 6.41
- pIC50 [5]: < 4.30

Compound: O=C1C(=O)N(Cc2cn(CCF)nn2)c2ccc(S(=O)(=O)N3CCC[C@H]3COc3ccccc3)cc21
- pIC50 [1]: < 4.70
- pIC50 [2]: 7.91
- pIC50 [3]: 7.91
- pIC50 [4]: 5.00
- pEC50 [6]: 6.03
- pIC50 [5]: < 4.30

Compound: O=C1C(=O)N(Cc2ccc(OCCOCCOCCF)cc2)c2ccc(S(=O)(=O)N3CC[C@H]3COc3ccccc3)cc21
- pIC50 [1]: < 4.60
- pIC50 [2]: 7.57
- pIC50 [3]: 7.72
- pIC50 [4]: 5.52
- pIC50 [5]: < 4.30

Compound: O=C1Nc2ccc(S(=O)(=O)N3CCC[C@H]3COc3cccnc3)cc2C1=O
- pEC50 [6]: 5.74

Compound: O=C1C(=O)N(Cc2ccccc2)c2ccc(S(=O)(=O)N3CC[C@H]3COc3ccccc3)cc21
- pEC50 [6]: 5.55

Compound: N#CC(C#N)=C1C(=O)N(Cc2ccc(OCCOCCF)cc2)c2ccc(S(=O)(=O)N3CCC[C@H]3COc3ccccc3)cc21
- pIC50 [1]: < 5.00
- pIC50 [2]: 7.63
- pIC50 [3]: 7.15
- pIC50 [4]: 5.93
- pIC50 [5]: < 4.30

Compound: O=C1C(=O)N(Cc2ccccc2)c2ccc(S(=O)(=O)N3CCC[C@H]3COc3cccnc3)cc21
- pEC50 [6]: 6.19

Compound: CN1C(=O)C(=O)c2cc(S(=O)(=O)N3CCC[C@H]3COc3cccnc3)ccc21
- pEC50 [6]: 5.74

Compound: O=C1C(=O)N(Cc2ccc(OCCF)cc2)c2ccc(S(=O)(=O)N3CCC[C@H]3COc3ccccc3)cc21
- pEC50 [6]: 5.35

Compound: O=C1C(=O)N(Cc2ccc(OCCF)cc2)c2ccc(S(=O)(=O)N3CC[C@H]3COc3ccccc3)cc21
- pIC50 [1]: < 4.70
- pIC50 [2]: 8.07
- pIC50 [3]: 7.58
- pIC50 [4]: 5.31
- pEC50 [6]: 5.70
- pIC50 [5]: < 4.60

Compound: N#CC(C#N)=C1C(=O)N(Cc2ccc(OCCF)cc2)c2ccc(S(=O)(=O)N3CCC[C@H]3COc3ccccc3)cc21
- pIC50 [1]: < 5.00
- pIC50 [2]: 7.74
- pIC50 [3]: 7.02
- pIC50 [4]: 6.03
- pIC50 [5]: < 4.30

Compound: COc1ccc(CN2C(=O)C(=O)c3cc(S(=O)(=O)N4CC[C@H]4COc4cccnc4)ccc32)cc1
- pIC50 [1]: < 4.82
- pIC50 [2]: 8.48
- pIC50 [3]: 7.99
- pIC50 [4]: 5.04
- pEC50 [6]: 6.35
- pIC50 [5]: < 4.30
